# Data reported in the EternaBench riboswitch data.
# Test system: MS2 coat protein
# Test: apparent Kd, MS2 coat protein; higher = weaker binding; RNA-MaP array; FMN 200 µM where present
# Method in brief: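 Each design was made on Illumina sequencing-chip clusters by stalled E. coli RNA polymerase and titrated with SNAP-549-labelled MS2 coat protein from 0.7 or 1.5 nM, doubling to 3 µM, in the absence and then the presence of constant ligand. The buffer was 100 mM Tris-HCl pH 7.5, 80 mM KCl, 4 mM MgCl2, BSA, DTT, yeast tRNA and Tween-20. The apparent Kd is the median of filtered per-cluster fits of binding curves, with green signal normalised to red-channel RNA signal and control-cluster median Fmax.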
# [1] = designed as: OFF switch for flavin mononucleotide, no ligand
# [2] = ligand present: flavin mononucleotide, designed as: OFF switch for flavin mononucleotide
# [3] = designed as: ON switch for flavin mononucleotide, no ligand
# [4] = ligand present: flavin mononucleotide, designed as: ON switch for flavin mononucleotide
Sequence,apparent Kd [1],apparent Kd [2],apparent Kd [3],apparent Kd [4]
GGCCUGUAAGGAUAUUAGUAGUAGUCAGAAAAGACUAUUACUGAGAAGGUACAUGAGGAUCACCCAUGUUGGCC,17.4 nM,20.1 nM,–,–
UCUGGAGCAGGAUAUAUAUGACGUGCUUCGGCACGAAGAUCACAUGAGGAUCACCCAUGUAGAAGGGCUCCAGA,109 nM,946 nM,–,–
UGCGUAUACGGAGGAUAUGUACAGGUCGCCGUACAUGAGGAUCACCCAUGUGCAGAAGGCCGUAGCGCUAAACUGGAUUGCAAU,11.4 nM,57.3 nM,–,–
UACGGACAUGAGGAUCACCCAUGUGAGGAUAUCGAUAACGAUAGCAUAAUAUAAACGGCGAGAAGGCACAGCGU,32.6 nM,45.8 nM,–,–
UGUGCCUCGAGAGGAUAUACAUGAGGAUCACCCAUGUAAGUAGAGGUGGAAACACCUCUACAAAUGUAGAAGGCUCGAGGCACA,20.6 nM,58.3 nM,–,–
AUGCUUAUCGAAGGAUAUGGUUACAUGAGGAUCACCCAUGUUAUGCUUGGUUACUUGUUUAGUUUCCAGAAGGUCGAUUAGUUG,71 nM,172 nM,–,–
AAUAACAGAGGAUAUACUGUUUUAUGUAUUUAUUAUUUUAAACAUGAGGAUCACCCAUGUAGAAGGCUGAUUAA,30.2 nM,27 nM,–,–
GGAAAUCAUGUAGGAUAUGCAUGGCGAAGCUACGCAGAAGGACAUGAGGAUCACCCAUGUUAUAGCGUCCGUGAAAGGAUGCAA,39.7 nM,120 nM,–,–
AAUCGGGAGCAGAAGGCAUGUAAUAAAACAUGAGGAUCACCCAUGUAGUUAAGGCGAAAGCCGCAUGAGGAUAUGCUCCCGUAA,–,–,5.39 nM,4.99 nM
CCAGGCAGUGUGAGGAUAUGCUGGUCCUUGGAUCAGCAGAAGGCACAUGAGGAUCACCCAUGUGAAGAGCUUGG,23.9 nM,115 nM,–,–
GGUUUGGGAGGAUAUGGUUUUAAUAACAUGAGGAUCACCCAUGUAAAUAGAUCUUCGAGGCCAGAAGGCUCGGGCC,63.8 nM,120 nM,–,–
GUUAUUUAUGUAGGAUAUGCGAGGCGAGCCUGAGCAGAAGGACAUGAGGAUCACCCAUGUAUUGCGGUUUAUGUUCAGAUCGCU,15.3 nM,19 nM,–,–
GGAACCGCUCAGAAGGACAUGAGGAUCACCCAUGUAGGAUAUGACUCGGUCUUUACGUGGCGCCCUGCAUCAUCGUUAUCUGCU,–,–,165 nM,23.1 nM
UUGGACGUCGUAGGAUAUGUAGGAUAUUCGUACAUGAGGAUCACCCAUGUUGACAUGGAAGAAGGACAGAAGGACGAUGUCCAU,–,–,12.2 nM,4.55 nM
GUGGUCAGACAUGAGGAUCACCCAUGUGGAAUAAAUAACGUCAAGGAUAUUCAAUAUAGGAUAUAGAAGAAGGUGAGAUUGGUG,–,–,153 nM,177 nM
UGCAGCGUGCACAUGAGGAUCACCCAUGUGCCAGCGGACGCACAGGAUAUGCAAUCGUACGGCUAGCAGAAGGGUGGGUCUCAC,–,–,13.5 nM,7.13 nM
GGGAAACAUGAGGAUCACCCAUGUGAGGAUAUCGAAAAAAAAAAAAAAAAAAAAAAAACGAGAAGGCACACCGG,71 nM,110 nM,–,–
GAUCUGUCGGUUGACCCAACAUGAGGAUCACCCAUGUAUGUGGAGGAUAUCUAGAUCUGCGGACGAGAGAAGGCCGCAUACGUU,69 nM,421 nM,–,–
AGCUAUUACGAAGGAUAUUCUGACAUGAGGAUCACCCAUGUCUUCAUGAUUUAUUGUGAUCACAUGAAGAAGGUCGUACUAACA,–,–,198 nM,48.3 nM
UAUAUGUCAGGAUAUCGAUUGGAGCGGAAUUUAGCUUUGGUCGAGAAGGGACAUGAGGAUCACCCAUGUUCCUC,30 nM,142 nM,–,–
GUAUACGAUGAGGAUAUAUGAUAUCAAAGCAUCAUAGAAGGCAUCACAUGAGGAUCACCCAUGUGAUCUUCUUU,18.1 nM,65.2 nM,–,–
AGAAAUUCAGGAUAUACAUGAGGAUCACCCAUGUUUGGCGGAGGCGCCGAGAUCCCACGUAGAAGGGAAAAGAC,28 nM,50.6 nM,–,–
GGAUGACAAAGUCAUCCAAUACGAACAUGAGGAUCACCCAUGUAGGAUAUGCAACUCAAAGAGUUGCAGAAGGACAUGUGUCUU,28.9 nM,128 nM,–,–
